According to ChEMBL document CHEMBL4673342, “Lipid-Lowering Activities of Cucurbitacins Isolated from Trichosanthes cucumeroides and Their Synthetic Derivatives” (2020):
Activity calls are given as the source filed them. The rule behind the calls is not given here.

test system: HepG2; test: Induction of […] uptake in human HepG2 cells at 5 uM by DIL probe based fluorescence assay; format: functional, cell-based
Method in brief: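 HepG2 cells (passages 4–11) in DMEM/10% FBS were treated with DMSO or compound at 5 µM, then given DiI-labelled human plasma LDL (20 µg/mL) for 3 h at 37 °C in the dark. After ice-cold PBS/0.4% albumin rinses, cell-bound dye was extracted with isopropanol and fluorescence read at 520–578 nm. Uptake rate is relative to DMSO. Positive control nagilactone B at 5 µM; n = 3.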

| Structure (SMILES) | Activity |
| --- | --- |
| CC(=O)O[C@H]1C[C@@H]2C(=CC(=O)[C@@H]3[C@@]2(C)C(=O)C[C@]2(C)[C@@H]([C@@](C)(O)C(=O)/C=C/C(C)(C)OC(C)=O)[C@H](OC(=O)O)C[C@@]32C)C(C)(C)C1=O | Active |
| CC(=O)OC(C)(C)/C=C/C(=O)[C@](C)(O)[C@H]1C(=O)C[C@@]2(C)[C@@H]3CC=C4[C@@H](C[C@H](O)C(=O)C4(C)C)[C@]3(C)C(=O)C[C@]12C | inactive |
| CC(=O)O[C@@H]1C[C@@]2(C)[C@@H]3CC=C4[C@@H](CC(=O)[C@H](O)C4(C)C)[C@]3(C)C(=O)C[C@]2(C)[C@H]1[C@@](C)(O)C(=O)/C=C/C(C)(C)OC(C)=O | inactive |
| CC1(C)C(=O)[C@@H](O)C[C@@H]2C1=CC[C@@H]1[C@@]2(C)C(=O)C[C@]2(C)[C@@H]([C@@](C)(O)C(=O)C[C@@H](O)C(C)(C)O)[C@H](O)C[C@@]12C | Active |
| CCC(=O)O[C@H]1C[C@@H]2C(=CC[C@@H]3[C@@]2(C)C(=O)C[C@]2(C)[C@@H]([C@@](C)(O)C(=O)CCC(C)(C)OC(C)=O)[C@H](OC(=O)CC)C[C@@]32C)C(C)(C)C1=O | inactive |
| CC(=O)OC(C)(C)CCC(=O)[C@](C)(O)[C@H]1[C@H](O)C[C@@]2(C)[C@@H]3[C@@H](O)C=C4[C@@H](CC(=O)[C@H](O)C4(C)C)[C@]3(C)C(=O)C[C@]12C | Active |
| CC1(C)C(=O)[C@@H](O)C[C@@H]2C1=C[C@H](O)[C@@H]1[C@@]2(C)C(=O)C[C@]2(C)[C@@H](C=O)[C@H](O)C[C@@]12C | Active |
| CC(=O)OC(C)(C)/C=C/C(=O)[C@](C)(O)[C@H]1[C@H](O)C[C@@]2(C)[C@@H]3[C@@H](O)C=C4[C@@H](C[C@H](O)C(=O)C4(C)C)[C@]3(C)C(=O)C[C@]12C | Active |
| CC(=O)OC(C)(C)CCC(=O)[C@](C)(O)[C@H]1C(=O)C[C@@]2(C)[C@@H]3CC=C4[C@@H](CC(=O)C(=O)C4(C)C)[C@]3(C)C(=O)C[C@]12C | inactive |
| CC(=O)OC(C)(C)CCC(=O)[C@](C)(O)[C@H]1[C@H](O)C[C@@]2(C)[C@@H]3[C@@H](O)C=C4[C@@H](C[C@H](O)C(=O)C4(C)C)[C@]3(C)C(=O)C[C@]12C | Active |
| CC(=O)O[C@@H]1C[C@@]2(C)[C@@H]3CC=C4[C@@H](CC(=O)[C@H](O)C4(C)C)[C@]3(C)C(=O)C[C@]2(C)[C@H]1[C@@](C)(O)C(=O)CCC(C)(C)OC(C)=O | inactive |
| CC(=O)O[C@H]1C[C@@H]2C(=CC[C@@H]3[C@@]2(C)C(=O)C[C@]2(C)[C@@H]([C@@](C)(O)C(=O)CCC(C)(C)OC(C)=O)[C@H](OC(C)=O)C[C@@]32C)C(C)(C)C1=O | inactive |
| CC(=O)OC(C)(C)/C=C/C(=O)[C@](C)(O)[C@H]1C(=O)C[C@@]2(C)[C@@H]3CC=C4[C@@H](CC(=O)C(=O)C4(C)C)[C@]3(C)C(=O)C[C@]12C | inactive |
| CC(=O)OC(C)(C)/C=C/C(=O)[C@](C)(O)[C@H]1[C@H](O)C[C@@]2(C)[C@@H]3CC=C4[C@@H](C[C@H](OC(=O)c5ccccc5)C(=O)C4(C)C)[C@]3(C)C(=O)C[C@]12C | inactive |
| CC(=O)O[C@@H]1C[C@@]2(C)[C@@H]3CC=C4[C@@H](CC(=O)[C@H](OC(C)=O)C4(C)C)[C@]3(C)C(=O)C[C@]2(C)[C@H]1[C@@](C)(O)C(=O)/C=C/C(C)(C)OC(C)=O | inactive |
| CC(=O)OC(C)(C)/C=C/C(=O)[C@](C)(O)[C@H]1[C@H](O)C[C@@]2(C)[C@@H]3[C@@H](O)C=C4[C@@H](CC(=O)[C@H](O)C4(C)C)[C@]3(C)C(=O)C[C@]12C | Active |
| CO[C@H](CC(=O)[C@](C)(O)[C@H]1[C@H](O)C[C@@]2(C)[C@@H]3CC=C4[C@@H](C[C@H](O)C(=O)C4(C)C)[C@]3(C)C(=O)C[C@]12C)C(C)(C)O | Active |
| CC(=O)OC(C)(C)CCC(=O)[C@](C)(O)[C@H]1[C@H](O)C[C@@]2(C)[C@@H]3CC=C(C(C)(C)O)[C@@H](CC(=O)O)[C@]3(C)C(=O)C[C@]12C | Active |
| CC(C)(O)/C=C/C(=O)[C@](C)(O)[C@H]1[C@H](O)C[C@@]2(C)[C@@H]3CC=C4[C@@H](CC(O)C(=O)C4(C)C)[C@]3(C)C(=O)C[C@]12C (stereo partly specified) | Active |
| CC(=O)OC(C)(C)/C=C/C(=O)[C@](C)(O)[C@H]1[C@H](O)C[C@@]2(C)[C@@H]3CC=C4[C@@H](CC(=O)[C@H](O)C4(C)C)[C@]3(C)C(=O)C[C@]12C | Active |
| CC(=O)OC1C[C@@H]2C(=CC(=O)[C@@H]3[C@@]2(C)C(=O)C[C@]2(C)[C@@H]([C@@](C)(O)C(=O)CCC(C)(C)OC(C)=O)[C@H](OC(C)=O)C[C@@]32C)C(C)(C)C1O (stereo partly specified) | Active |
| CC(C)(O)CCC(=O)[C@](C)(O)[C@H]1[C@H](O)C[C@@]2(C)[C@@H]3CC=C4[C@@H](C[C@H](O)C(=O)C4(C)C)[C@]3(C)C(=O)C[C@]12C | Active |
| CC(C)(O)/C=C/C(=O)[C@](C)(O)[C@H]1[C@H](O)C[C@@]2(C)[C@@H]3CC=C4[C@@H](C=C(O)C(=O)C4(C)C)[C@]3(C)C(=O)C[C@]12C | Active |

| Structure (SMILES) | Activity |
| --- | --- |
| CC(=O)OC(C)(C)CCC(=O)[C@](C)(O)[C@H]1[C@H](O)C[C@@]2(C)[C@@H]3CC=C(C(C)(C)C(=O)O)[C@@H](CC(=O)O)[C@]3(C)C(=O)C[C@]12C | Active |
| CC(=O)OC(C)(C)/C=C/C(=O)[C@](C)(O)[C@H]1[C@H](O)C[C@@]2(C)[C@@H]3CC=C4[C@@H](C[C@H](OC5O[C@H](CO)[C@@H](O)[C@H](O)[C@H]5C)C(=O)C4(C)C)[C@]3(C)C(=O)C[C@]12C (stereo partly specified) | Active |
| CC(=O)O[C@@H]1C[C@@]2(C)[C@@H]3CC=C4[C@@H](C[C@H](O)C(=O)C4(C)C)[C@]3(C)C(=O)C[C@]2(C)[C@H]1[C@@](C)(O)C(=O)/C=C/C(C)(C)OC(C)=O | inactive |
| CC(=O)OC(C)(C)CCC(=O)[C@](C)(O)[C@H]1[C@H](O)C[C@@]2(C)[C@@H]3CC=C4[C@@H](C[C@H](OC(=O)CCC(=O)O)C(=O)C4(C)C)[C@]3(C)C(=O)C[C@]12C | inactive |
| CC(=O)OC(C)(C)/C=C/C(=O)[C@](C)(O)[C@H]1[C@H](O)C[C@@]2(C)[C@@H]3CC=C4[C@@H](C[C@H](O)C(=O)C4(C)C)[C@]3(C)C(=O)C[C@]12C | Active |
| CC(=O)OC(C)(C)CCC(=O)[C@](C)(O)[C@H]1[C@H](O)C[C@@]2(C)[C@@H]3CC=C4[C@@H](C[C@H](OC(=O)c5ccccc5)C(=O)C4(C)C)[C@]3(C)C(=O)C[C@]12C | inactive |
| CC(=O)OC(C)(C)CCC(=O)[C@](C)(O)[C@H]1[C@H](O)C[C@@]2(C)[C@@H]3CC=C4[C@@H](C[C@H](OC5O[C@H](CO)[C@@H](O)[C@H](O)[C@H]5C)C(=O)C4(C)C)[C@]3(C)C(=O)C[C@]12C (stereo partly specified) | Active |
| CC(=O)O[C@H]1C(=O)C[C@@H]2C(=CC[C@@H]3[C@@]2(C)C(=O)C[C@]2(C)[C@@H]([C@@](C)(O)C(=O)/C=C/C(C)(C)OC(C)=O)[C@H](O)C[C@@]32C)C1(C)C | inactive |
| CC(C)(O)CCC(=O)[C@](C)(O)[C@H]1[C@H](O)C[C@@]2(C)[C@@H]3CC=C4[C@@H](C=C(O)C(=O)C4(C)C)[C@]3(C)C(=O)C[C@]12C | Active |
| CC(=O)O[C@@H]1C[C@@]2(C)[C@@H]3CC=C4[C@@H](CC(=O)[C@H](OC(C)=O)C4(C)C)[C@]3(C)C(=O)C[C@]2(C)[C@H]1[C@@](C)(O)C(=O)CCC(C)(C)OC(C)=O | inactive |
| CC(=O)OC(C)(C)CCC(=O)[C@](C)(O)[C@H]1[C@H](O)C[C@@]2(C)[C@@H]3CC=C4[C@@H](CC(=O)OC4(C)C)[C@]3(C)C(=O)C[C@]12C | Active |
| CC(=O)OC(C)(C)[C@@H](O)CC(=O)[C@](C)(O)[C@H]1[C@H](O)C[C@@]2(C)[C@@H]3[C@@H](O)C=C4[C@@H](CC(=O)[C@@H](O)C4(C)C)[C@]3(C)C(=O)C[C@]12C | Active |
| CC(=O)O[C@H]1C[C@@H]2C(=CC[C@@H]3[C@@]2(C)C(=O)C[C@]2(C)[C@@H]([C@@](C)(O)C(=O)/C=C/C(C)(C)OC(C)=O)[C@H](OC(=O)O)C[C@@]32C)C(C)(C)C1=O | inactive |
| CC(=O)OC(C)(C)CCC(=O)[C@](C)(O)[C@H]1[C@H](O)C[C@@]2(C)[C@@H]3CC=C4[C@@H](C[C@H](O)C(=O)C4(C)C)[C@]3(C)C(=O)C[C@]12C | Active |
| CC(=O)O[C@H]1C[C@@H]2C(=CC[C@@H]3[C@@]2(C)C(=O)C[C@]2(C)[C@@H]([C@@](C)(O)C(=O)/C=C/C(C)(C)OC(C)=O)[C@H](O)C[C@@]32C)C(C)(C)C1=O | inactive |
| CC(=O)OC(C)(C)CCC(=O)[C@](C)(O)[C@H]1[C@H](O)C[C@@]2(C)[C@@H]3[C@@H](O)C=C4[C@@H](CC(=O)[C@@H](O)C4(C)C)[C@]3(C)C(=O)C[C@]12C | Active |
| CC(=O)OC(C)(C)[C@H](O)CC(=O)[C@](C)(O)[C@H]1[C@H](O)C[C@@]2(C)[C@@H]3[C@@H](O)C=C4[C@@H](CC(=O)[C@@H](O)C4(C)C)[C@]3(C)C(=O)C[C@]12C | Active |
| CC(=O)O[C@H]1C(=O)C[C@@H]2C(=CC[C@@H]3[C@@]2(C)C(=O)C[C@]2(C)[C@@H]([C@@](C)(O)C(=O)CCC(C)(C)OC(C)=O)[C@H](O)C[C@@]32C)C1(C)C | inactive |
| CC(C)(O)/C=C/C(=O)[C@](C)(O)[C@H]1[C@H](O)C[C@@]2(C)[C@@H]3CC=C4[C@@H](C[C@H](O)[C@@H](O)C4(C)C)[C@]3(C)C(=O)C[C@]12C | Active |
| CC1(C)C(=O)[C@@H](O)C[C@@H]2C1=CC[C@@H]1[C@@]2(C)C(=O)C[C@]2(C)[C@@H]([C@@](C)(O)C(=O)C[C@H](O)C(C)(C)O)[C@H](O)C[C@@]12C | Active |
| CC(=O)OC(C)(C)CCC(=O)[C@](C)(O)[C@H]1C(=O)C[C@@]2(C)[C@@H]3CC=C4[C@@H](C[C@H](O)C(=O)C4(C)C)[C@]3(C)C(=O)C[C@]12C | inactive |
| CO[C@@H](CC(=O)[C@](C)(O)[C@H]1[C@H](O)C[C@@]2(C)[C@@H]3CC=C4[C@@H](C[C@H](O)C(=O)C4(C)C)[C@]3(C)C(=O)C[C@]12C)C(C)(C)O | Active |
| CC(=O)OC(C)(C)/C=C/C(=O)[C@](C)(O)[C@H]1[C@H](OC(=O)c2ccccc2)C[C@@]2(C)[C@@H]3CC=C4[C@@H](C[C@H](OC(=O)c5ccccc5)C(=O)C4(C)C)[C@]3(C)C(=O)C[C@]12C | inactive |
